Measured values from paper PMC9274295 (International Journal of Nanomedicine, 2022).
Like-named read-outs stand apart in the source and are kept apart here. Blank lines part the entries; values can stand above or below the compound they belong to.

Experiments:
SKOV-3 cells = test: Combination index of PTX and CBP; format: cell-based, Human; conditions: read-out: IC50 of a single drug
Summary of the method: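 SKOV-3 cells cultured in McCoy's 5A with 10% FBS and penicillin-streptomycin at 37°C, 5% CO2. Seeded at 5.0×10³ cells/well and left overnight. Exposed for 48 h to each drug alone and to mixtures at various ratios, with the mixtures' final PTX at 0.2–50.0 μM. CCK-8 added for 2 h, then absorbance read at 450 nm. Data given as mean ± SD, n = 3.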

SKOV-3 tumor = test: In vivo targeting; conditions: 0.11 µg DiR/g i.v., 1-24 h, tumor-bearing NU/NU mice
Summary of the method: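 Tumors made by injecting 1.0×10⁷ SKOV-3 cells/100 µL into the right lower abdomen of female NU/NU mice aged 5–6 weeks. At about 400 mm³, mice were randomised to free DiR or DiR-labelled liposomes, given by tail vein. Mice were anaesthetised with 4.0% chloral hydrate and imaged at 1, 2, 6, 12 and 24 h. They were then killed for ex vivo imaging and quantification of the tumor, heart, liver, spleen, lungs and kidneys.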

IC50 (SKOV-3 cells; Homo sapiens, SK-OV-3, 48 h): 3.89 µM
SMILES: CC(=O)O[C@H]1C(=O)[C@@]2(C)[C@H]([C@H](OC(=O)c3ccccc3)[C@]3(O)C[C@H](OC(=O)[C@H](O)[C@@H](NC(=O)c4ccccc4)c4ccccc4)C(C)=C1C3(C)C)[C@]1(OC(C)=O)CO[C@@H]1C[C@@H]2O [PTX, Paclitaxel]

SMILES: N.N.O=C([O-])C1(C(=O)[O-])CCC1.[Pt+2] [CBP, carboplatin]
IC50 (SKOV-3 cells; single drug, SKOV-3 cells, 48 h, CCK-8): 19.2 µM

SMILES: CCCCCCCCCCCCCCCCCCN1/C(=C/C=C/C=C/C=C/C2=[N+](CCCCCCCCCCCCCCCCCC)c3ccccc3C2(C)C)C(C)(C)c2ccccc21.[I-] [DiR]
Enrichment in the tumor site (SKOV-3 tumor): not enriched in the tumor site
